This note sets out measurements from ChEMBL document CHEMBL4184291, “Discovery of N-arylpyrroles as agonists of GPR120 for the treatment of type II diabetes” (Bioorg Med Chem Lett, 2018).

The target of data set [1] is T1, Free fatty acid receptor 4 (Homo sapiens, UniProt Q5NUL3).
T1 sequence (Q5NUL3 whole entry): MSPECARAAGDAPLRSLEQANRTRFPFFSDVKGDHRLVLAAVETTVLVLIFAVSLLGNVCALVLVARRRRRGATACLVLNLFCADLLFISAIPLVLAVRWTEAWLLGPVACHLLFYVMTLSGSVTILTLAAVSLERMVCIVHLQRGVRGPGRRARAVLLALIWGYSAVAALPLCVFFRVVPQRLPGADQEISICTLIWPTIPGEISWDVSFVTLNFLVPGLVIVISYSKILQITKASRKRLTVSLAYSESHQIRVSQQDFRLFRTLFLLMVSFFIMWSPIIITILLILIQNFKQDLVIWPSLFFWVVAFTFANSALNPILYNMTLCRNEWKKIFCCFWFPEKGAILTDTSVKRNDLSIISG
Description: Agonist activity at recombinant human GPR120 short isoform expressed in HEK293 cells assessed as intracellular calcium flux measured for 300 secs at 1 sec time interval by Fluo-4 NW based FLIPR assay. In kind it is functional, cell-based. In short, it runs like this:
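Human GPR120 calcium-flux assay in HEK-293 cells; values are averages of n > 2 runs, SEM < ±25%.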
(In general: Calcium flux is commonly read through the fluorescence of an indicator in the cells.)

Data set [2] deals with Mus musculus. Nature of the data set: Antiobesity activity in diet-induced obesity C57Bl6/J mouse model assessed as basal glucose level in plasma at 3 mg/kg qd for 15 days measured on day 15 post 6 hrs fasting (reference value: 187 +/- 24 mg/dL). Type of data set: functional.
Data set [3] deals with Mus musculus. Nature of the data set: Antiobesity activity in diet-induced obesity C57Bl6/J mouse model assessed as final glucose level in plasma at 3 mg/kg qd for 15 days measured on day 15 post 6 hrs fasting (reference value: 184 +/- 30 mg/dL). Type of data set: functional.
Data set [4] relates to Mus musculus. Description: Antiobesity activity in diet-induced obesity C57Bl6/J mouse model assessed as change in plasma glucose level at 3 mg/kg qd for 15 days measured on day 15 post 6 hrs fasting. In kind it is functional.
Data set [5] has as its system Mus musculus. Description: Antiobesity activity in diet-induced obesity C57Bl6/J mouse model assessed as basal insulin level in plasma at 3 mg/kg qd for 15 days measured on day 15 post 6 hrs fasting (reference value: 16959 +/- 4943 pg/ml). In kind it is functional.
Data set [6] deals with Mus musculus. Description: Antiobesity activity in diet-induced obesity C57Bl6/J mouse model assessed as final insulin level in plasma at 3 mg/kg qd for 15 days measured on day 15 post 6 hrs fasting (reference value: 7304 +/- 2967 pg/ml). In kind it is functional.
Data set [7] deals with Mus musculus. Description: Antiobesity activity in diet-induced obesity C57Bl6/J mouse model assessed as change in plasma insulin level at 3 mg/kg qd for 15 days measured on day 15 post 6 hrs fasting. Type of data set: functional.
The target in data set [8] is Cytochrome P450 3A4 (Homo sapiens, UniProt P08684). Description: Inhibition of CYP3A4 (unknown origin). Type of data set: ADME.
Cytochrome P450 3A4, sequence (P08684 whole entry): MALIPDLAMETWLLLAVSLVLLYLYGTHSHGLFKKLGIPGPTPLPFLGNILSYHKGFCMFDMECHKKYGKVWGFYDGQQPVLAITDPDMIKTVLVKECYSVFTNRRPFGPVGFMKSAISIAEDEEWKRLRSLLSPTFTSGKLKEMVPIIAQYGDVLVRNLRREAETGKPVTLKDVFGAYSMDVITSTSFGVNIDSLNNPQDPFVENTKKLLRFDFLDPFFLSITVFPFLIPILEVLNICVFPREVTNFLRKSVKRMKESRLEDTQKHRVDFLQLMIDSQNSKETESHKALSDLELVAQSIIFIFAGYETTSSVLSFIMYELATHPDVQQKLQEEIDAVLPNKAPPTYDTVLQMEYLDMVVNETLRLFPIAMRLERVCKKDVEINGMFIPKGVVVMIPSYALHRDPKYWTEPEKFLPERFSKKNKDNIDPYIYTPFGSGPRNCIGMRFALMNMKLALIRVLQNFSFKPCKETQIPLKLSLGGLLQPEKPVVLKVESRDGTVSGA
The target in data set [9] is Cytochrome P450 2D6 (Homo sapiens, UniProt P10635). Nature of the data set: Inhibition of CYP2D6 (unknown origin). In kind it is ADME.
Cytochrome P450 2D6, sequence (P10635 whole entry): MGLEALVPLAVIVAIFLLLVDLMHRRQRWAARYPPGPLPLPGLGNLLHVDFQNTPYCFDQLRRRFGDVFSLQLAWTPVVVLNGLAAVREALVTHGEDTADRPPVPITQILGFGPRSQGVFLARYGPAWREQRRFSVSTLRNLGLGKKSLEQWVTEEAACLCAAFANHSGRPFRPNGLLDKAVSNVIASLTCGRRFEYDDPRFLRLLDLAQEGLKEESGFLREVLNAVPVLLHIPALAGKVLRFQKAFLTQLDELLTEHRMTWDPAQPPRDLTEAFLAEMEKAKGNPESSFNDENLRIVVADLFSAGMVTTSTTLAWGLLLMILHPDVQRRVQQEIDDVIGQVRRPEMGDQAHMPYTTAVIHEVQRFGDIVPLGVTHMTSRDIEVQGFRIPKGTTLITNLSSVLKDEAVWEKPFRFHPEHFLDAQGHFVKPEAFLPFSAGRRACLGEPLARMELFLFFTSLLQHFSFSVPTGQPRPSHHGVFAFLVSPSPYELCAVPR
The target of data set [10] is T2, Cytochrome P450 1A2 (Homo sapiens, UniProt P05177).
T2 sequence (P05177 whole entry): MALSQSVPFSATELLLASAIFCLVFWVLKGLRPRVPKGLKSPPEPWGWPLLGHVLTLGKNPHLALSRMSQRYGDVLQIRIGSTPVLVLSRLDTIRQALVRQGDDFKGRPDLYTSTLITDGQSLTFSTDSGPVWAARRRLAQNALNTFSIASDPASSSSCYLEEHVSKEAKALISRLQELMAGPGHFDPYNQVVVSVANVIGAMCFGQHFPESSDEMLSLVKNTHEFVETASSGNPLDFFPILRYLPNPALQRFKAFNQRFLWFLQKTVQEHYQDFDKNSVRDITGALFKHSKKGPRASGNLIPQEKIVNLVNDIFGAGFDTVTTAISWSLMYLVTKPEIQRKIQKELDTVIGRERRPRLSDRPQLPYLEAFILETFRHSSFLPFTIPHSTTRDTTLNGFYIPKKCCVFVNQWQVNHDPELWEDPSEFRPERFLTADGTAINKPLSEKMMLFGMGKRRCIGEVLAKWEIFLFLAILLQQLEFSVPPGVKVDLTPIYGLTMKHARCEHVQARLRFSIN
Nature of the data set: Inhibition of CYP1A2 (unknown origin). Type of data set: ADME.

For data set [11], the target named is Cytochrome P450 2C9 (Homo sapiens, UniProt P11712). Nature of the data set: Inhibition of CYP2C9 (unknown origin). Type of data set: ADME.
Cytochrome P450 2C9, sequence (P11712 whole entry): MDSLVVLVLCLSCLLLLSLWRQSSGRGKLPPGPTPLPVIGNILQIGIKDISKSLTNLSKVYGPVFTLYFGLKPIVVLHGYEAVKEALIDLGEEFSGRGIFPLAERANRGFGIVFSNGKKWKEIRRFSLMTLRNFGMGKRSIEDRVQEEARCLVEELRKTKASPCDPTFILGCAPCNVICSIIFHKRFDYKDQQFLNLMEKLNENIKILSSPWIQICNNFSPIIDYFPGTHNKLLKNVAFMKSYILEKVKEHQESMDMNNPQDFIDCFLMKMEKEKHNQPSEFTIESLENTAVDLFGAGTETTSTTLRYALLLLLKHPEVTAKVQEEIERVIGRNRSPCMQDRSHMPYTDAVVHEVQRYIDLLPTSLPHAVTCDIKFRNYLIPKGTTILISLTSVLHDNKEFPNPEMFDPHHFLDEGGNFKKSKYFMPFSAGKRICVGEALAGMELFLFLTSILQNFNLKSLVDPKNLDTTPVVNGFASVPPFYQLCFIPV
In data set [12] the target is Cytochrome P450 2C19 (Homo sapiens, UniProt P33261). Nature of the data set: Inhibition of CYP2C19 (unknown origin). Type of data set: ADME.
Cytochrome P450 2C19, sequence (P33261 whole entry): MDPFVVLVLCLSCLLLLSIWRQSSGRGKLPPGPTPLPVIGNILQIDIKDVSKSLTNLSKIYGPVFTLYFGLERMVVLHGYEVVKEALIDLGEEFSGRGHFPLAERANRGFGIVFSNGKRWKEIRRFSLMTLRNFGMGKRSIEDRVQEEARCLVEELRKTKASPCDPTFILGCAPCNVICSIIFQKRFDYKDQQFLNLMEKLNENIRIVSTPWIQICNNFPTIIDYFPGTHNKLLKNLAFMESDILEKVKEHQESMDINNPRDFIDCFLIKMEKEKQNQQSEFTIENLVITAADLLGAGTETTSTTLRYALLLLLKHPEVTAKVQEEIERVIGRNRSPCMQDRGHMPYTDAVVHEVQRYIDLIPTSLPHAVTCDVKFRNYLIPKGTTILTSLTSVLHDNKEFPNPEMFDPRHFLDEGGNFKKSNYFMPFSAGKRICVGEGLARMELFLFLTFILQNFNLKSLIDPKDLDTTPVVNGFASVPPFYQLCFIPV
Data set [13] in a line: Half life in human liver microsomes. Type of data set: ADME, microsome. (In general: Liver microsomes are vesicles of endoplasmic reticulum, rich in cytochrome P450 enzymes.)
The nature of data set [14]: Half life in mouse liver microsomes. In kind it is ADME, microsome.
A short description of data set [15]: Half life in rat liver microsomes. Type of data set: ADME, microsome.
The nature of data set [16]: Protein binding in human plasma. In kind it is ADME, cell-free. Conditions: read-out: PPB (converted).
Data set [17] is described as follows: Protein binding in mouse plasma. Particulars: read-out: PPB (converted). In kind it is ADME, cell-free.
A short description of data set [18]: Protein binding in rat plasma. In kind it is ADME, cell-free. Conditions: read-out: PPB (converted).
A short description of data set [19]: Stability of the compound in air assessed as oxidation. In kind it is physicochemical.

Consider `COc1ccc(-n2ccc(C(F)(F)F)c2COc2c(F)cc(CCC(=O)O)cc2F)cc1`, for which the EC50 (as a rule, the concentration needed to bring the measured effect to its halfway point) in data set [1] amounted to 0.184 µM.
With `CN(CCOc1ccc(CC2SC(=O)NC2=O)cc1)c1ccccn1` (centres undefined) [ROSIGLITAZONE], the Activity in [2] was 188 mg/dL; in [3], 148 mg/dL; in [4], -36.6 mg/dL; in data set [5], 15956 pg/mL; in data set [6], 1348 pg/mL; in [7], -5970 pg/mL.
For the molecule `Cc1ccc(-n2ccc(C(F)(F)F)c2COc2c(F)cc(CCC(=O)O)cc2F)cc1`, the INH in data set [8] is greater than 10 µM; in [9] it was greater than 10 µM; in [10] it was greater than 10 µM; in data set [11], 4.2 µM; in data set [12], greater than 10 µM. The half-life (usually how long it takes for the measured level to halve) in data set [13] is 7 min; in data set [14], 85 min; in data set [15], less than 4 min. In addition, the fraction unbound in data set [16] is 0.0008; in data set [17] it was 0.0041; in [18] it was 0.0015.
For `COC(=O)CCc1cc(F)c(OCc2c(C(F)(F)F)ccn2-c2ccc(Cl)cc2)c(F)c1`, in data set [1], the EC50 is greater than 5 µM.
In the case of `CCc1ccc(-n2ccc(C(F)(F)F)c2COc2ccc(CCC(=O)O)c(F)c2F)cc1`, the INH in [8] is greater than 10 µM; in data set [9] it was greater than 10 µM; in [10], greater than 10 µM; in [11], 7 µM; in data set [12], 9 µM. The half-life in data set [13] is 15 min; in data set [14] it was 7 min; in data set [15], less than 4 min. Further, the fraction unbound in data set [16] was 0.0002; in data set [17] it was 0.0014; in data set [18], 0.0008.
For `O=C(O)CCc1cc(F)c(OCc2c(C(F)(F)F)ccn2-c2ccccc2)c(F)c1`, the EC50 in data set [1] lay in the range of 0.1 to 0.101 µM.
Consider `Cc1c(CCC(=O)O)ccc(OCc2c(C(F)(F)F)ccn2-c2ccc(Cl)cc2)c1C`, for which the Stability entry in data set [19] is reported as “Stable”.
On the same count and under the same terms, the value for `Cc1c(CCC(=O)O)ccc(OCc2cccn2-c2ccc(Br)cc2)c1C` was “Unstable”.
Same read-out and setting: the value for `O=C(O)CCc1ccc(OCc2c(C(F)(F)F)ccn2-c2ccc(Cl)cc2)c(F)c1F` was “Stable”.
